The target in experiment [1] is T1, Serine/threonine-protein kinase Chk1 (Homo sapiens, UniProt O14757).
T1 sequence (O14757 whole entry): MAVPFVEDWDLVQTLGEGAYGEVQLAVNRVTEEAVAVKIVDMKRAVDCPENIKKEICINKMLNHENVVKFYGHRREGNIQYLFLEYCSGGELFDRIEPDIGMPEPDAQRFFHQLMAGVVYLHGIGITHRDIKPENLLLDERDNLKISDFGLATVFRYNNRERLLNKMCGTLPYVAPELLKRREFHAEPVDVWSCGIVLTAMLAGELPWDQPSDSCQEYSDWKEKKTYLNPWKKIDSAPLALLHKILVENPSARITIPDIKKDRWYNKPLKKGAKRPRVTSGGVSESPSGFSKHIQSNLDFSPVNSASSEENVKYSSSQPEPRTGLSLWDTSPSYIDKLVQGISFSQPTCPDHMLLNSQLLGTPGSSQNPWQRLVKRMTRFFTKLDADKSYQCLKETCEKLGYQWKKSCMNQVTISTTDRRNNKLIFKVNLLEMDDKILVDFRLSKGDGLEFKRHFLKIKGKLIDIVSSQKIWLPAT
In words: Inhibition of Chk1 (unknown origin) by luminescent ADP-Glo assay. A general note: ADP-Glo turns the ADP formed in a reaction into a luminescent signal.

Experiment [2] concerns the target CDK2/Cyclin A2 (Homo sapiens, UniProt P24941). The experiment can be described thus: Inhibition of CDK2/cyclin A (unknown origin) by HTRF kinase assay. It counts as protein-complex assay. The essentials:
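CDK2/cyclin A was purchased enzyme, tested with an HTRF kinase assay kit. Compounds were first screened at 1 µg/mL final, and those giving more than 40% inhibition were taken forward to IC50.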
In general terms: Time-resolved FRET reads energy transfer from a long-lived donor to a nearby acceptor.

Experiment [3] concerns the target T2, Aurora kinase A (Homo sapiens, UniProt O14965).
T2 sequence (O14965 whole entry): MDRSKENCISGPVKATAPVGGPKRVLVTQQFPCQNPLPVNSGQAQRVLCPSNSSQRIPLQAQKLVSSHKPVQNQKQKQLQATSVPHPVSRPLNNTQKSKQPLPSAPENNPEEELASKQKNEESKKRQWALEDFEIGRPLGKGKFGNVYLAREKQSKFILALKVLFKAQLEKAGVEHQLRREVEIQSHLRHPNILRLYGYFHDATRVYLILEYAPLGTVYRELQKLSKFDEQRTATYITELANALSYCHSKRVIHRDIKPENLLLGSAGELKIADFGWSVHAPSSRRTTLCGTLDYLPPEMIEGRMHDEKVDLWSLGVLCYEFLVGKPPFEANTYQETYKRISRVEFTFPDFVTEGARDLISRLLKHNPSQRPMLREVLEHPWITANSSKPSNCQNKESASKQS
The experiment can be described thus: Inhibition of Aurora A (unknown origin) expressed in Escherichia coli by ZLYTETM assay. The essentials: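 Z'-LYTE kinase assay. Aurora A was recombinant protein expressed in E. coli. Compounds were first tested at 1 µg/mL final. Those giving more than 40% inhibition were taken further, with IC50 reported.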

The target in experiment [4] is Protein kinase C (PKC). In words: Inhibition of PKC (unknown origin) by Z'-LYTETM kinase assay. Also on record: species or system Homo sapiens.
For experiment [5], the species on record is Homo sapiens. In words: Selectivity index, ratio of IC50 for CDK2/cyclinA (unknown origin) to IC50 for Chk1 (unknown origin).
For experiment [6], the species on record is Homo sapiens. In words: Selectivity index, ratio of IC50 for Aurora A (unknown origin) to IC50 for Chk1 (unknown origin).
Experiment [7] is filed under the species Homo sapiens. In words: Selectivity index, ratio of IC50 for PKC (unknown origin) to IC50 for Chk1 (unknown origin).
Experiment [8] relates to RPMI8266. The experiment can be described thus: Cytotoxicity against human […] cells at 100 nM after 72 hrs by MTS assay. It counts as functional, cell-based. The essentials: (§1)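 RPMI 8226 myeloma cells were seeded at 5 × 10³ cells per well in 100 µL. They were treated with Chk1 inhibitor at 100 nM, with melphalan (1, 3 and 10 µM), or with both, for 72 h. MTS was then added at 0.5 mg/mL final for 2–4 h to read growth.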
For orientation: Tetrazolium assays rely on reduction of a dye to a coloured formazan, in cell work by metabolically active cells.

Experiment [9] concerns RPMI8266. The experiment can be described thus: Potentiation of melphalan-induced cytotoxicity against human […] cells at 100 nM after 72 hrs by MTS assay. It counts as functional, cell-based. The essentials:
as §1

Molecules are shown by their SMILES. pIC50: −log10 of the molar value. Activity calls are given as the source filed them. The rule behind the calls is not given here.

What is called pIC50 is the negative decadic logarithm of the IC50, by convention in mol/L. Low values mean a large IC50, high ones a small IC50. In experiment [1], `O=c1[nH]c2sccc2c(NC2CCNCC2)c1-c1nc2ccccc2[nH]1` gave a pIC50 of 8.00.

By IC50 is commonly meant the concentration that inhibits the measured activity by half. High values mean weaker potency in that assay, low ones greater potency in that assay. As for `O=c1[nH]c2ccsc2c(NC2CCCNC2)c1-c1nc2ccccc2[nH]1` (stereo not given), the values for the negative-log IC50 (pIC50) in experiment [1], in experiment [2] and in experiment [3] were 8.12, 6.59 and 6.69, respectively. In [4], the IC50 was 814.06 nM. For the same compound, the Ratio IC50 in experiment [5], in [6] and in [7] was above 20 each time.

With `O=c1[nH]c2sc(Cl)cc2c(NC2CCCNC2)c1-c1nc2ccccc2[nH]1` (stereo not given), the outcome in experiment [8] was inactive. Also, the pIC50 in [1] is 8.39; in experiment [2], 6.48; in experiment [3], 5.98. The result in [9] was Active. Further, in experiment [4], the IC50 worked out at 168.89 nM. Also, the Ratio IC50 in [5], in experiment [6] and in experiment [7] was above 20 each time.

As for `O=c1[nH]c2sccc2c(NC2CN3CCC2CC3)c1-c1nc2ccccc2[nH]1` (stereo not given), the negative logarithm of the IC50 (pIC50) is 7.85 in experiment [1], 5.79 in experiment [2] and below 5.00 in experiment [3]. This compound returned a half-inhibitory concentration (IC50) in experiment [4] of 1001.81 nM. The Ratio IC50 was 100 in [5], above 20 in [6] and 100 in experiment [7].

In experiment [1], `CN(C)CCNc1c(-c2nc3ccccc3[nH]2)c(=O)[nH]c2sccc12` showed a negative logarithm of the IC50 (pIC50) of 6.75.

In experiment [1], `Cc1cc2c(NC3CCNC3)c(-c3nc4ccccc4[nH]3)c(=O)[nH]c2s1` (stereo not given) gave a pIC50 of 7.63.

As for `O=c1[nH]c2sccc2c(N[C@H]2CCCNC2)c1-c1nc2ccccc2[nH]1`, the pIC50 in [1] was 8.28; in experiment [2], 6.07; in experiment [3], 6.31. In experiment [4], this compound had a half-inhibitory concentration (IC50) of 522.51 nM. Besides, the Ratio IC50 in experiment [5], in [6] and in experiment [7] was above 20 throughout.

In the case of `O=c1[nH]c2sc(Br)cc2c(NC2CCCNC2)c1-c1nc2ccccc2[nH]1` (stereo not given), the values for the pIC50 in experiment [1], in [2] and in experiment [3] were 8.32, 6.61 and 5.80, respectively. For the same compound, the IC50 in [4] is recorded as 392.71 nM. In addition, the Ratio IC50 in [5], in [6] and in [7] was above 20 in each case.

`CNCCNc1c(-c2nc3ccccc3[nH]2)c(=O)[nH]c2sccc12`: in experiment [1], the negative logarithm of the IC50 (pIC50) was below 5.00.

In experiment [1], `O=c1[nH]c2sc(Cl)cc2c(NC2CCNC2)c1-c1nc2ccccc2[nH]1` (stereo not given) had a pIC50 of 7.39.

In [1], `Cc1cc2c(NC3CCCNC3)c(-c3nc4ccccc4[nH]3)c(=O)[nH]c2s1` (stereo not given) gave a pIC50 of 8.01.

In the case of `O=c1[nH]c2sccc2c(N2CCCCC2)c1-c1nc2ccccc2[nH]1`, the negative logarithm of the IC50 (pIC50) in [1] is below 5.00.

As for `O=c1[nH]c2ccsc2c(NC2CCNC2)c1-c1nc2ccccc2[nH]1` (stereo not given), in experiment [1], the pIC50 was 7.61.

As for `COc1ccc2[nH]c(-c3c(NC4CN5CCC4CC5)c4cc(Cl)sc4[nH]c3=O)nc2c1` (stereo not given), the pIC50 in [1] was 8.27; in experiment [2] it was 5.37; in [3], 5.85. This compound showed an IC50 in experiment [4] of 8186.03 nM. Besides, the Ratio IC50 in [5] is 100; in experiment [6] it was above 20; in experiment [7] it was 100.

In experiment [1], `O=c1[nH]c2sccc2c(NC2CCCCC2)c1-c1nc2ccccc2[nH]1` had a pIC50 below 5.00.

As for `O=c1[nH]c2sccc2c(N2CCOCC2)c1-c1nc2ccccc2[nH]1`, the pIC50 in experiment [1] is below 5.00.

In turn, `O=c1[nH]c2sccc2c(N2CCC(CO)CC2)c1-c1nc2ccccc2[nH]1` gave a pIC50 in experiment [1] below 5.00.

For the compound `O=c1[nH]c2sc(Cl)cc2c(NC2CN3CCC2CC3)c1-c1nc2ccccc2[nH]1` (stereo not given), the outcome in experiment [8] was inactive. For the same compound, the pIC50 in experiment [1] is 8.21; in experiment [2], 5.50; in experiment [3], below 5.00. The outcome in [9] was Active. The compound also displayed an IC50 in experiment [4] of 2018.88 nM. The Ratio IC50 in experiment [5] was 100; in experiment [6], above 20; in experiment [7], 100.

As for `O=c1[nH]c2sc(Cl)cc2c(N[C@H]2CCCNC2)c1-c1nc2ccccc2[nH]1`, the negative logarithm of the IC50 (pIC50) in experiment [1] was 8.45.

On to `O=c1[nH]c2sccc2c(NCC2CCNCC2)c1-c1nc2ccccc2[nH]1`, for which the pIC50 in experiment [1] is 6.94.

`NCCNc1c(-c2nc3ccccc3[nH]2)c(=O)[nH]c2sccc12` showed a pIC50 in experiment [1] below 5.00.

`COC(=O)CCNc1c(-c2nc3ccccc3[nH]2)c(=O)[nH]c2sccc12` gave a negative logarithm of the IC50 (pIC50) in [1] below 5.00.

`O=c1[nH]c2sccc2c(NCCN2CCOCC2)c1-c1nc2ccccc2[nH]1` gave a negative logarithm of the IC50 (pIC50) in [1] below 5.00.

`COc1ccc2[nH]c(-c3c(N[C@H]4CCCNC4)c4cc(Cl)sc4[nH]c3=O)nc2c1`: the result in experiment [8] was inactive. The results for the pIC50 in experiment [1], in [2] and in experiment [3] were 8.63, 6.41 and 6.48, respectively. For the same compound, in experiment [9], the result was Active. In experiment [4], this compound displayed an IC50 of 204.48 nM. Besides, the Ratio IC50 in experiment [5], in experiment [6] and in experiment [7] was above 20 throughout.

`O=c1[nH]c2sccc2c(NC2CCNC2)c1-c1nc2ccccc2[nH]1` (stereo not given) showed a pIC50 in [1] of 7.32.

On to `NC(=O)Nc1cc(-c2cccc(F)c2)sc1C(=O)N[C@H]1CCCNC1`, for which the result in [8] was inactive. The outcome in experiment [9] was Active.

In [1], `O=c1[nH]c2sc(Br)cc2c(NC2CCNC2)c1-c1nc2ccccc2[nH]1` (stereo not given) showed a pIC50 of 7.81.

In experiment [1], `O=c1[nH]c2sccc2c(NCCO)c1-c1nc2ccccc2[nH]1` had a pIC50 below 5.00.

Take `O=c1[nH]c2sccc2c(NC2CCCNC2)c1-c1nc2ccccc2[nH]1` (stereo not given): the results for the pIC50 in [1], in experiment [2] and in experiment [3] were 7.81, 6.07 and 6.10, respectively. Further, in [4], the IC50 was determined as 695.85 nM. Moreover, the Ratio IC50 in experiment [5], in experiment [6] and in experiment [7] was above 20 throughout.

The values above are taken from ChEMBL document CHEMBL3352128, “Design, synthesis and biological evaluation of thienopyridinones as Chk1 inhibitors” (Bioorg Med Chem, 2014).
